What is called IC50 is the concentration that gives 50% inhibition. Broadly, the MIC is the least concentration at which growth counts as inhibited.

For assay [1], the target named is T1, Peptidoglycan D,D-transpeptidase MrdA (Escherichia coli K-12) (UniProt P0AD65).
T1 sequence (whole entry): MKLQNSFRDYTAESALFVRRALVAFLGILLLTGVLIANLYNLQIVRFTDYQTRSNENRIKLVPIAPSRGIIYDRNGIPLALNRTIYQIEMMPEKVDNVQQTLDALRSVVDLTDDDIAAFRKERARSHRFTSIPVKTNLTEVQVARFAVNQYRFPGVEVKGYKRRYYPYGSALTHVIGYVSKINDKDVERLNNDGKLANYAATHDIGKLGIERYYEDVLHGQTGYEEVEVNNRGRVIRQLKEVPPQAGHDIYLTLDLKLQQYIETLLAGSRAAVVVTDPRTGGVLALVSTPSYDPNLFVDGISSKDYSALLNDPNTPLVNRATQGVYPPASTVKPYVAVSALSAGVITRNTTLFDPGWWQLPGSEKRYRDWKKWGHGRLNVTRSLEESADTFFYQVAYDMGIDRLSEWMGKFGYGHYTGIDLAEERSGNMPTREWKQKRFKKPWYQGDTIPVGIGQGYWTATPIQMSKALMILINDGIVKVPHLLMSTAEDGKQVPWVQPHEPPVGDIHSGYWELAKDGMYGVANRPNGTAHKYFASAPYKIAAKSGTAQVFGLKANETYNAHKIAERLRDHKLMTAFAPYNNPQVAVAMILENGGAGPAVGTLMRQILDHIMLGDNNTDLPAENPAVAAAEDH
The assay can be described thus: Binding affinity to Escherichia coli K12 NusA-fused/His6-tagged PBP2 (57 to 615 residues) expressed in Escherichia coli BL21(DE3) assessed as melting temperature at protein to compound ratio of 1:10 measured after 30 mins using SYPRO orange dye by RT-PCR-based fluorescence assay (reference value: 47 +/- 0.5 degC). The gist of the method:
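Thermal unfolding was monitored with SYPRO Orange dye in a real-time PCR instrument, at a protein/ligand ratio of 1/10. Tm was taken at the inflexion point of the denaturation curve and reported ±0.5 °C.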

The target of assay [2] is T2, Peptidoglycan D,D-transpeptidase MrdA (Escherichia coli K-12, UniProt P0AD65).
T2 sequence (P0AD65 whole entry): T1 sequence (whole entry)
Briefly: Inhibition of bocillin-FL binding to Escherichia coli K12 NusA-fused/His6-tagged PBP2 (57 to 615 residues) expressed in Escherichia coli BL21(DE3) preincubated for 30 mins followed by bocillin-FL addition by RT-fluorescence anisotropy method.

The target of assay [3] is T3, Penicillin-binding protein 1A (Escherichia coli K-12) (UniProt P02918).
T3 sequence (whole entry): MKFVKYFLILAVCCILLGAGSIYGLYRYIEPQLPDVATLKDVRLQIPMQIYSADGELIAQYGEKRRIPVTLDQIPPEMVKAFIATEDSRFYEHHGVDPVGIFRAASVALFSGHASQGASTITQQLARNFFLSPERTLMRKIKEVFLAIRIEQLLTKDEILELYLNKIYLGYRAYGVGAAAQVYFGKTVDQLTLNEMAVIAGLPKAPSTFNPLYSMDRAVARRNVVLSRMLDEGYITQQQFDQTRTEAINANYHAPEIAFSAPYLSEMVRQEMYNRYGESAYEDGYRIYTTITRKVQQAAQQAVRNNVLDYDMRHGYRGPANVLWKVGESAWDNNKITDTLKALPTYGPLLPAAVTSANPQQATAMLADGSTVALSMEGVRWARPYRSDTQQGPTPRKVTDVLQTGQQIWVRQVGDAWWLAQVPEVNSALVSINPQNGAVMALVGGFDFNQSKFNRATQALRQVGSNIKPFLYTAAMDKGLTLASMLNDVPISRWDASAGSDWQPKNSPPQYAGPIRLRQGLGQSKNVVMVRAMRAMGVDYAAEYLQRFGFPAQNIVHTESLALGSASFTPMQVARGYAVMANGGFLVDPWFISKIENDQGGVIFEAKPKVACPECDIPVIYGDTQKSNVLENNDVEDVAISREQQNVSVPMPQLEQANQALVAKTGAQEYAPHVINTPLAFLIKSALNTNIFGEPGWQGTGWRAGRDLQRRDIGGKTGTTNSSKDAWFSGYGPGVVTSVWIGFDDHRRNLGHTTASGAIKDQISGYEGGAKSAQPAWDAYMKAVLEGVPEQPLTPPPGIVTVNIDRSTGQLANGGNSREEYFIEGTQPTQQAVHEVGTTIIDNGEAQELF
Briefly: Inhibition of Escherichia coli PBP1a.

The next assay deals with Pseudomonas aeruginosa. The assay can be described thus: Antibacterial activity against Pseudomonas aeruginosa UFR49 measured after 16 to 20 hrs by broth microdilution method. It counts as functional. A general note: In broth dilution the organism is exposed to a series of concentrations in liquid medium.
For assay [4], the target named is T3, Penicillin-binding protein 1A (Escherichia coli K-12). The assay can be described thus: Inhibition of Escherichia coli PBP1a up to 200 uM.
In another assay the test system is Bacteria. Briefly: Inhibition of bacterial OXA-15.

In brackets after ≈: the same amount, converted by molar mass. Activity calls are given as the source filed them. The calls are words filed in the database; no cut-off is given here.

On to `NC[C@@H]1C=C(c2cnco2)[C@@H]2CN1C(=O)N2OS(=O)(=O)O` (relative stereo), for which the Tm in assay [1] came out at 55.5 °C. In assay [2], this molecule had an IC50 of 10 nM. Besides, the inhibition result in assay [3] and in assay [4] was “inactive” in each case. The MIC against Pseudomonas aeruginosa stood at 2 µg/mL (≈ 6.32 µM). Further, the inhibition result in the assay on Bacteria was “Active”.
